Laboratory results from ChEMBL document CHEMBL2434944, “Novel acetamidothiazole derivatives: synthesis and in vitro anticancer evaluation” (Eur J Med Chem, 2013).

Experiments:
[1] = Growth inhibition of human Hs 578T cells assessed as cell growth at 10^-5 M after 48 hrs by sulforhodamine B assay relative to control; assay type: functional; details: read-out: Activity
How it was run: (§1)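 NCI-60 single-dose screen at 10^-5 M. Cells grown in RPMI 1640 with 5% FBS and 2 mM L-glutamine, plated at 5,000–40,000 cells/well according to doubling time, and preincubated 24 h at 37°C, 5% CO2. Compound dissolved in DMSO and added. Exposure 48 h. Adherent cells fixed with cold TCA (10% final), suspension cells with 16% final TCA. Read-out is 0.4% SRB staining, dye solubilised in 10 mM Tris, absorbance at 515 nm. Percent growth is calculated against the time-zero plate and untreated control.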

T47D = assay: Growth inhibition of human T47D cells assessed as cell growth at 10^-5 M after 48 hrs by sulforhodamine B assay relative to control; assay type: functional; details: read-out: Activity
How it was run: (§2)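 NCI-60 single-dose screen, 10^-5 M final. Cells grown in RPMI 1640 with 5% FBS and 2 mM L-glutamine, seeded at 5,000–40,000 cells/well by doubling time. Preincubated 24 h at 37°C, 5% CO2. Compound in DMSO, diluted in medium with gentamicin, then 48 h exposure. Fixed with cold TCA, SRB stained, A515 read. Percent growth vs untreated control, time-zero plate corrected.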

[2] = molecular target: T1, Leukotriene A-4 hydrolase (Homo sapiens, UniProt P09960); assay: Inhibition of human leukotriene A-4 hydrolase
T1 sequence (P09960 whole entry): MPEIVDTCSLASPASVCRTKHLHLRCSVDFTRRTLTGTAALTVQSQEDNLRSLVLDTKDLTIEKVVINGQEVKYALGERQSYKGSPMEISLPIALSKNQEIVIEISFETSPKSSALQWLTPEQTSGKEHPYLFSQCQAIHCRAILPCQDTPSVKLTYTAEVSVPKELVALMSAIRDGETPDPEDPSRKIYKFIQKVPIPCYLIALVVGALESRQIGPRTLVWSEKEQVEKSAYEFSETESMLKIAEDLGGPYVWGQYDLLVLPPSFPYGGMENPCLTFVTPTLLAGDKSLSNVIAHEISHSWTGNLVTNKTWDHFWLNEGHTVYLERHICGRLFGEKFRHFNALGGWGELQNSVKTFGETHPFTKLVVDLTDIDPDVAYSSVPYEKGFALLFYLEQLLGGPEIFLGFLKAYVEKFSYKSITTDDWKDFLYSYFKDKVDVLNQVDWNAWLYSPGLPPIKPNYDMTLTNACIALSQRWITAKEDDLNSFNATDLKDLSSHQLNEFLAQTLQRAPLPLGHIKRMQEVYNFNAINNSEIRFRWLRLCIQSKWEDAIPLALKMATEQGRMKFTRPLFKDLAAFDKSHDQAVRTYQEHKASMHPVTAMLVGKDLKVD

LOX IMVI = assay: Growth inhibition of human LOXIMVI cells assessed as cell growth at 10^-5 M after 48 hrs by sulforhodamine B assay relative to control; assay type: functional; details: read-out: Activity; how it was run: as §1
DU-145 = assay: Growth inhibition of human DU145 cells assessed as cell growth at 10^-5 M after 48 hrs by sulforhodamine B assay relative to control; assay type: functional; details: DU-145, 48 h, read-out: Activity; how it was run: as §1
ACHN = assay: Growth inhibition of human ACHN cells assessed as cell growth at 10^-5 M after 48 hrs by sulforhodamine B assay relative to control; assay type: functional; details: read-out: Activity; how it was run: as §1
CCRF-CEM = assay: Growth inhibition of human CCRF-CEM cells assessed as cell growth at 10^-5 M after 48 hrs by sulforhodamine B assay relative to control; assay type: functional; details: read-out: Activity; how it was run: as §1
SR = assay: Growth inhibition of human SR cells assessed as cell growth at 10^-5 M after 48 hrs by sulforhodamine B assay relative to control; assay type: functional; details: read-out: Activity; how it was run: as §2
NCI-H522 = assay: Growth inhibition of human NCI-H522 cells assessed as cell growth at 10^-5 M after 48 hrs by sulforhodamine B assay relative to control; assay type: functional; details: NCI-H522, 48 h, read-out: Activity; how it was run: as §1
MDA-MB-435 = assay: Growth inhibition of human MDA-MB-435 cells assessed as cell growth at 10^-5 M after 48 hrs by sulforhodamine B assay relative to control; assay type: functional; details: MDA-MB-435, 48 h, read-out: Activity; how it was run: as §1
SK-MEL-2 = assay: Growth inhibition of human SK-MEL-2 cells assessed as cell growth at 10^-5 M after 48 hrs by sulforhodamine B assay relative to control; assay type: functional; details: SK-MEL-2, 48 h, read-out: Activity; how it was run: as §1
COLO 205 = assay: Growth inhibition of human COLO205 cells assessed as cell growth at 10^-5 M after 48 hrs by sulforhodamine B assay relative to control; assay type: functional; details: COLO 205, 48 h, read-out: Activity; how it was run: as §1
[3] = molecular target: Mitogen-activated protein kinase 1 (Homo sapiens, UniProt P28482); assay: Inhibition of human MAPK1
Sequence of Mitogen-activated protein kinase 1 (P28482 whole entry): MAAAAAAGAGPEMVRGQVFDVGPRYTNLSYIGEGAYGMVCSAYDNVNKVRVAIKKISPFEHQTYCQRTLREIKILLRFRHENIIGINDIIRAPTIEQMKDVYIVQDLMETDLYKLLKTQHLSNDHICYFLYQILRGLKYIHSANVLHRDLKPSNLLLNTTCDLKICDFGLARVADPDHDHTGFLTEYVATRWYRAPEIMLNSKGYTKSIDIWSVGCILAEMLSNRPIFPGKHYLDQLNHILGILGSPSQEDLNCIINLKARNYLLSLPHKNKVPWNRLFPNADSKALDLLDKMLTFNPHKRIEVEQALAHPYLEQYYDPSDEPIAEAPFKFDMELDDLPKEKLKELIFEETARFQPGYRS

HCT-116 = assay: Growth inhibition of human HCT116 cells assessed as cell growth at 10^-5 M after 48 hrs by sulforhodamine B assay relative to control; assay type: functional; details: HCT-116, 48 h, read-out: Activity; how it was run: as §1
BT-549 = assay: Growth inhibition of human BT549 cells assessed as cell growth at 10^-5 M after 48 hrs by sulforhodamine B assay relative to control; assay type: functional; details: BT-549, 48 h, read-out: Activity; how it was run: as §1
A549 = assay: Growth inhibition of human A549 cells assessed as cell growth at 10^-5 M after 48 hrs by sulforhodamine B assay relative to control; assay type: functional; details: A549, 48 h, read-out: Activity; how it was run: as §1
Malme-3M = assay: Growth inhibition of human MALME-3M cells assessed as cell growth at 10^-5 M after 48 hrs by sulforhodamine B assay relative to control; assay type: functional; details: read-out: Activity; how it was run: as §1
HCT-15 = assay: Growth inhibition of human HCT15 cells assessed as cell growth at 10^-5 M after 48 hrs by sulforhodamine B assay relative to control; assay type: functional; details: HCT-15, 48 h, read-out: Activity; how it was run: as §1
M14 = assay: Growth inhibition of human M14 cells assessed as cell growth at 10^-5 M after 48 hrs by sulforhodamine B assay relative to control; assay type: functional; details: M14, 48 h, read-out: Activity; how it was run: as §1
MOLT-4 = assay: Growth inhibition of human MOLT4 cells assessed as cell growth at 10^-5 M after 48 hrs by sulforhodamine B assay relative to control; assay type: functional; details: MOLT-4, 48 h, read-out: Activity; how it was run: as §1
U-251 = assay: Growth inhibition of human U251 cells assessed as cell growth at 10^-5 M after 48 hrs by sulforhodamine B assay relative to control; assay type: functional; details: U-251, 48 h, read-out: Activity; how it was run: as §2
MCF7 = assay: Growth inhibition of human MCF7 cells assessed as cell growth at 10^-5 M after 48 hrs by sulforhodamine B assay relative to control; assay type: functional; details: MCF7, 48 h, read-out: Activity; how it was run: as §1
SNB-75 = assay: Growth inhibition of human SNB75 cells assessed as cell growth at 10^-5 M after 48 hrs by sulforhodamine B assay relative to control; assay type: functional; details: SNB-75, 48 h, read-out: Activity; how it was run: as §1
NCI-H226 = assay: Growth inhibition of human NCI-H226 cells assessed as cell growth at 10^-5 M after 48 hrs by sulforhodamine B assay relative to control; assay type: functional; details: NCI-H226, 48 h, read-out: Activity; how it was run: as §1

Compound	growth at 10 µM [1] [%]	growth at 10 µM (T47D) [%]	Ki [2] [nM]	growth at 10 µM (LOX IMVI) [%]	growth at 10 µM (DU-145) [%]	growth at 10 µM (ACHN) [%]	growth at 10 µM (CCRF-CEM) [%]	growth at 10 µM (SR) [%]	growth at 10 µM (NCI-H522) [%]	growth at 10 µM (MDA-MB-435) [%]	growth at 10 µM (SK-MEL-2) [%]	growth at 10 µM (COLO 205) [%]	Ki [3] [nM]	growth at 10 µM (HCT-116) [%]	growth at 10 µM (BT-549) [%]	growth at 10 µM (A549) [%]	growth at 10 µM (Malme-3M) [%]	growth at 10 µM (HCT-15) [%]	growth at 10 µM (M14) [%]	growth at 10 µM (MOLT-4) [%]	further results
CN1CCN(C(=O)Cn2c(-c3ccccc3)csc2=N)CC1	88.2	78	629	87.3	104	81.2	97.6	74.1	82.3	104	118	103	4890	91.6	92.6	92	89.1	87.6	94.2	95.2	growth at 10 µM (U-251): 88.2%; growth at 10 µM (MCF7): 81.4%; growth at 10 µM (SNB-75): 56.5%; growth at 10 µM (NCI-H226): 85.2%
CC(=O)N1CCN(C(=O)Cn2c(-c3ccc(Cl)cc3)csc2=N)CC1	104	79	607	93.8	99	90.7	92.3	74.7	62.1	85.3	95.7	97	778	93	89.9	75.9	133	86.5	95.1	77	growth at 10 µM (U-251): 85.9%; growth at 10 µM (MCF7): 84.5%; growth at 10 µM (SNB-75): 74.4%; growth at 10 µM (NCI-H226): 96.3%
CN1CCN(C(=O)Cn2c(-c3ccc(Cl)cc3)csc2=N)CC1	106	78.4	172	96.8	99	98.6	89.1	78.5	86.7	92.2	102	101	8840	94.4	104	90.1	99.6	93.1	98.9	75.1	growth at 10 µM (U-251): 91.2%; growth at 10 µM (MCF7): 92.2%; growth at 10 µM (SNB-75): 79.5%; growth at 10 µM (NCI-H226): 95.9%
N=c1scc(-c2ccc(Cl)cc2)n1CC(=O)N1CCN(c2ccccc2)CC1	106	88.9	93	103	114	96.1	96.2	88	76.9	92.2	79	105	501	101	102	84.8	107	96.8	99.7	87	growth at 10 µM (U-251): 89.6%; growth at 10 µM (MCF7): 90.8%; growth at 10 µM (SNB-75): 78.4%; growth at 10 µM (NCI-H226): 92.2%
Cc1ccc(-c2csc(=N)n2CC(=O)N2CCN(C)CC2)cc1	101	81.6	369	89.1	109	81.2	87.1	86.5	80.6	83.4	108	106	1890	104	115	86.8	128	91.6	105	76.3	growth at 10 µM (U-251): 83.9%; growth at 10 µM (MCF7): 93.2%; growth at 10 µM (SNB-75): 73.5%; growth at 10 µM (NCI-H226): 93.1%
